Experimental data: ChEMBL document CHEMBL1138407, “Bioactive bibenzyl derivatives and fluorenones from Dendrobium nobile” (J Nat Prod, 2007)
Calls of active or inactive are those of the source. No cut-off for these calls is given here.

Legend:
[1] = system: Radical scavenging activity; assay: Antioxidant activity assessed by DPPH radical scavenging assay; assay type: functional
Summary of the method: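 Test samples at several concentrations in EtOH mixed 1:1 by volume with a 200 μM DPPH solution in EtOH. After 1 min shaking, incubated 30 min at room temperature in the dark, then A517 read. Sample-only wells without DPPH corrected for colour. Done in triplicate, reported as mean ± SD. IC50 is the sample concentration scavenging 50% of DPPH.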

[2] = Antioxidant activity assessed by ORAC assay; assay type: functional
Summary of the method: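 Samples at several concentrations combined with potassium phosphate buffer (7.5 mM as added) and sodium fluorescein probe (63 nM as added), then preincubated 5 min at 37 °C. Reaction started with AAPH (12.8 mM as added). Fluorescence (ex 485/em 538 nm) read every 2 min until decay neared zero. Trolox standard. Done in triplicate, reported as mean ± SD in μmol Trolox equivalents per μmol sample.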

[3] = Cytotoxicity against murine RAW 264.7 cells by MTT assay; assay type: cell-based; conditions: mouse
Summary of the method: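 MTT viability measured in RAW 264.7 cultures from the LPS/IFN-γ-stimulated NO assay, in duplicate, to flag cytotoxic concentration ranges.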

RAW = assay: Inhibition of LPS and IFN-gamma-activated NO production in murine RAW 264.7 cells; conditions: Mus musculus

Row | Compound | IC50 [1] [µM] | IC50 (RAW) [µM] | Activity [2] | Activity [3]
1 | COc1cc(O)cc2c1-c1c(O)ccc(O)c1C2=O | 16.2 | 13.4 | Active | –
2 | COc1ccc(CCc2cc(OC)c(OC)c(OC)c2)cc1OC | > 200 | 48.2 | inactive | –
3 | O=C1O[C@H]([C@@H](O)CO)C(O)=C1O [ASCORBIC ACID] | 18 | – | – | –
4 | Cc1cc(C(C)(C)C)c(O)c(C(C)(C)C)c1 [BUTYLATED HYDROXYTOLUENE] | 90.9 | – | – | –
5 | COc1cc(O)cc2c1-c1ccc(O)cc1C2=O [NOBILONE] | > 200 | 38.1 | Active | –
6 | Oc1ccc(/C=C/c2cc(O)cc(O)c2)cc1 [RESVERATROL] | – | 23.5 | – | –

Now from value to compound, other results behind:

Row | IC50 [1] [µM] | IC50 (RAW) [µM] | Compound | Activity [2] | Activity [3]
7 | 40.3 | – | COc1cccc(CCc2cc(O)c(O)c(OC)c2)c1 | – | –
8 | 21.8 | – | COc1cc(CCc2cc(OC)c(OC)c(OC)c2)ccc1O | Active | Toxic
9 | 14 | – | COc1ccc(CCc2cc(OC)c(O)c(OC)c2)cc1OC | Active | Toxic
10 | 56.4 | 32.9 | COc1cc(O)cc(CCc2ccc(O)c(OC)c2)c1 [GIGANTOL] | Active | –
11 | 14.5 | 36.8 | COc1cc(CCc2cc(OC)c(O)c(OC)c2)ccc1O [MOSCATILIN] | Active | –
12 | 19.9 | 15.3 | COc1cc(CC(O)c2cc(OC)c(O)c(OC)c2)ccc1O (stereo not given) [NOBILIN D] | Active | –
13 | 21 | 19.2 | COc1cccc(CCc2cc(OC)c(O)c3c2C(Cc2cccc(OC)c2)c2cc(O)c(O)c(OC)c2O3)c1 (stereo not given) [NOBILIN E] | – | –
